Converted amounts (≈) assume the structure as drawn. “And” between values parts separate entries of the source, which are not always exact repeats. Identical values can stand only once. Like-named read-outs stand apart in the source and are kept apart here.
Legend:
[1] = tested on: A. baumannii HUMC1 (CR-XDR); assay: Antimicrobial susceptibility testing in MM; assay type: cell-based, Acinetobacter baumannii; conditions: for EC50 / MIC: Acinetobacter baumannii, 24 h; for EC50: read-out: HUMC EC50
[2] = biological target: T1, AbDHODH (Acinetobacter baumannii, UniProt B7GZW7); assay: AbDHODH steady-state rate assay; assay type: biochemical
T1 sequence (B7GZW7 1-334): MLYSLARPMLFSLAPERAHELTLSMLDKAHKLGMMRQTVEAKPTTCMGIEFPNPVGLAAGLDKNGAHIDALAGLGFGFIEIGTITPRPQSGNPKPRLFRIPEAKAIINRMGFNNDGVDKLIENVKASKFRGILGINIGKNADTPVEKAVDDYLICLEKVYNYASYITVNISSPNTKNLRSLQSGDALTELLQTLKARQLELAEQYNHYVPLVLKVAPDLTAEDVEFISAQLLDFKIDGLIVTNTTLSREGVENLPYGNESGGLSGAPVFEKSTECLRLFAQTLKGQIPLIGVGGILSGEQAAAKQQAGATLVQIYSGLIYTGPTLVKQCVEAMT

[3] = biological target: T2, HsDHODH (Homo sapiens, UniProt Q02127); conditions: read-out: HsDHODH IC50; previously reported; ref [25], [27]; cited from earlier work
[4] = tested on: A. baumannii AB307-0294; assay: Antimicrobial susceptibility testing in MM; assay type: cell-based, Acinetobacter baumannii; conditions: for EC50: Acinetobacter baumannii, AB3070294, 24 h, read-out: AB307 EC50; for uracil rescue of growth: AB307, 0.2 mM uracil; for cidal or static activity by CFU vs initial inoculum: AB307 and HUMC1, DSM186 at >1 µg/mL, DSM161 at highest concentrations assessed
[5] = tested on: A. baumannii LAC-4 (MDR); assay: Antimicrobial susceptibility testing in MM; assay type: cell-based; conditions: Acinetobacter baumannii, 24 h; for EC50: read-out: LAC-4 EC50; for MIC: read-out: LAC-4 MIC
Method in brief: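 Overnight (18 h) cultures in minimal medium (MM) plus casamino acids were diluted 1:1,000 and titred on LB plates. Test compound (in DMSO) was added at various concentrations, giving about 5 × 10^5 CFU/mL final. Medium-only and DMSO wells served as controls. Plates were shaken at 37 °C for 24 h, reading Å600 every 15 min. […] There were 2–4 technical replicates per concentration, and results are mean ± SEM of multiple independent studies.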

[6] = tested on: A. baumannii AB307ΔpyrD; assay: Time-kill assay; assay type: cell-based, Acinetobacter baumannii; conditions: pyrimidine-deficient medium
[7] = tested on: A. baumannii AB307-0294 isolates; assay: Susceptibility of AB307-0294 isolates recovered from DSM161-treated mice; assay type: cell-based, Acinetobacter baumannii; conditions: eight independent colonies of AB307 from three animals
Method in brief: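 Neutropenic BALB/c mice were infected in the thigh with AB307 and given test compound orally at 100 mg/kg at 0 and 12 h. Eight independent colonies were recovered from three sites in three animals and retested. MIC was determined by CFU at 24 h in MM, defined as growth within ± ½ log of the starting inoculum.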

[8] = tested on: A. baumannii AB307; assay: Time-kill assay; assay type: cell-based, Acinetobacter baumannii; conditions: DSM186 1 µg/mL, DSM161 17.5 µg/mL, meropenem 1 µg/mL
Method in brief: (§1)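 Time-kill assays were run in pyrimidine-deficient MM at a fixed compound concentration: 1 µg/mL (2.9 µM) or 17.5 µg/mL (50 µM). Untreated and meropenem 1 µg/mL (2.6 µM) comparators were included. CFU was enumerated over time against the starting inoculum. Data are mean ± SEM of 2–4 independent studies, each with 2–5 technical replicates.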

[9] = tested on: A. baumannii AB307; assay: Efflux and permeability assay; assay type: cell-based, Acinetobacter baumannii; conditions: DSM186 0.015 µg/mL
[10] = tested on: A. baumannii HUMC1; assay: Time-kill assay; assay type: cell-based, Acinetobacter baumannii; conditions: DSM186 1 µg/mL, meropenem 1 µg/mL
Method in brief: as §1

[11] = Microsomal stability; assay type: in vitro ADME; conditions: mouse microsomes
[12] = Microsomal stability; assay type: in vitro ADME; conditions: human liver microsomes
[13] = tested on: A. baumannii strains; assay: DSM186 on a panel of A. baumannii strains; assay type: cell-based, Acinetobacter baumannii; conditions: for MIC: Acinetobacter baumannii
[14] = biological target: T2, HsDHODH; assay: biochemical
[15] = read-out: MIC as measured by CFU

T2 sequence (Q02127 whole entry): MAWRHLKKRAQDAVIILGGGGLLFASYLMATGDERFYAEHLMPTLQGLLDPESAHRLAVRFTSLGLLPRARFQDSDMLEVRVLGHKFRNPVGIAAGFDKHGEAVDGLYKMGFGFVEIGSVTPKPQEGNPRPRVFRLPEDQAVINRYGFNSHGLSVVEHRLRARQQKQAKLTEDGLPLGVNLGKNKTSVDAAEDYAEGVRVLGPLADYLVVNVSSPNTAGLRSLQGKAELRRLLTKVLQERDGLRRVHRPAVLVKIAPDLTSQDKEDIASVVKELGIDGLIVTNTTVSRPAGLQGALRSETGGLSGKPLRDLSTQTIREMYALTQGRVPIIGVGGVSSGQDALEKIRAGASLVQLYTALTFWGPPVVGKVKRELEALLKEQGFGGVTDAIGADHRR

Structure (SMILES)	EC50 [1] [µM]	MIC ([1]; read-out: HUMC MIC)	IC50 [2] [µM]	EC50 [4] [µM]	EC50 [5] [µM]	MIC [5]	uracil rescue of growth [4]	time-kill: CFU over time vs starting inoculum [8]	also measured
Cc1cc(Nc2ccc(C(F)(F)F)c(F)c2)n2ncnc2n1 [DSM125]	34	51 µM and 16 µg/mL	0.91 ± 0.07	9.6					IC50 [3]: > 100 µM
Cc1cc(Nc2ccc(S(F)(F)(F)(F)F)cc2)n2ncnc2n1 [DSM161]	8.4 ± 0.85	25 µM and 8.8 µg/mL	0.3 ± 0.11	1.4 ± 0.3	4.4 ± 0.47	25 µM and 8.8 µg/mL	uracil rescue was also demonstrated	decreased below the starting inoculum	MIC [1, 15]: 50 µM and 17.5 µg/mL; fold difference in potency, drug-resistant strains vs drug-sensitive AB307 ([1]; HUMC1 and LAC-4 vs AB307): 3–6 fold; time-kill: killing of DHODH deletion mutant [6]: neither DSM186 nor DSM161 caused increased killing; change in MIC (by CFU) of colonies recovered from treated animals [7]: no change in MIC; IC50 [3]: > 100 µM; cidal or static activity by CFU vs initial inoculum [4]: bacteriostatic; fold MIC by CFU higher than MIC by absorbance assay ([4]; both strains (AB307, HUMC1)): 10 fold
Cc1cc(Nc2ccc(S(F)(F)(F)(F)F)cc2)n2ccnc2n1 [DSM186]	0.17 ± 0.0033	0.78 µM and 0.27 µg/mL	0.028 ± 0.0038	0.053 ± 0.0082	0.17 ± 0.033	1.3 µM and 0.45 µg/mL	rescued by the addition of uracil	decreased below the starting inoculum	effect of combination of PAβN and PMBN on activity [9]: less active than PMBN alone; effect of efflux inhibitor PAβN on activity ([9]; PAβN 70 µg/mL): somewhat increased the activity; effect of permeability-increasing agent PMBN on activity ([9]; PMBN 64 µg/mL): somewhat increased the activity; MIC [1, 15]: 1.6 µM and 0.55 µg/mL; uracil rescue of growth ([1]; HUMC1, 0.2 mM uracil): rescued by the addition of uracil; time-kill: CFU over time vs starting inoculum [10]: decreased below the starting inoculum; time-kill: killing of DHODH deletion mutant [6]: neither DSM186 nor DSM161 caused increased killing; metabolic stability [11]: less stable; cidal or static activity by CFU vs initial inoculum [4]: cidal activity; metabolic stability [12]: metabolically stable; concentration inhibiting growth by CFU ([13]; 17/23 strains, relative to starting inoculum (± ½ log) at 24 h): 1 µg/mL and 2.9 µM; activity across strains tested ([13]; 30 strains including 12 CR-XDR isolates): active against all the 30 strains tested; MIC ([13]; read-out: MIC assessed by Å600): 0.11 to 1.09 mg/L (≈ 0.314 to 3.11 µM); MIC ([13]; read-out: minimal inhibitory concentration): ≤ 1 mg/L; concentration inhibiting growth by CFU ([13]; remaining six strains): 2 µg/mL and 5.8 µM; IC50 [14]: > 100 µM
Cc1cc(Nc2ccc3c(c2)CCCC3)n2ccnc2n1 [DSM187]			0.17						
Cc1cc(Nc2ccc(C(F)(F)F)cc2)c2ccccc2n1 [DSM250]			0.085 ± 0.015	0.38 ± 0.14	1.6	12.5 µM and 3.8 µg/mL	uracil rescue was also demonstrated		concentrations showing some off-target activity ([4]; AB307, uracil rescue study): above 10 µM; IC50 [14]: > 100 µM
Cc1cc(Nc2ccc(S(F)(F)(F)(F)F)cc2)n2nc(C(C)(F)F)nc2n1 [DSM265]			0.59 ± 0.16	2.7 ± 0.21			uracil rescue was also demonstrated		
C[C@@H](O)[C@H]1C(=O)N2C(C(=O)O)=C(S[C@@H]3CN[C@H](C(=O)N(C)C)C3)[C@H](C)[C@H]12 [meropenem, reference compound]								decreased below the starting inoculum	
